Screening data: PubChem BioAssay, several laboratories
Rows were chosen to be rich in hits. Some 2.2% of all compounds tested hit in one or more screens of this group.
rCAG RNA binder – molecules binding r(CAG) RNA repeats; inhibition, % at 3 µM; 370,000 compounds, 1.3% hits; AID 651821; r(CAG) RNA repeat, TO-PRO-1 dye displacement fluorescence;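 active = inhibition above the plate cutoff, the mean of all test compounds on that plate plus 3 SD, cut at about 35% in these data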;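 also: 0% = DMSO alone and 100% = 100 µM mitoxantrone as full dye displacement; higher means more dye released from RNA so lower well fluorescence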
NadD inh – blocks S. aureus nicotinate mononucleotide adenylyltransferase; purified NadD enzyme, colorimetric absorbance read-out; inhibition, % at 20 µM; 360,000 compounds, 0.78% hits; in the data active = inhibition above about 26%
ASAP1 GAP inh – inhibitors of human ASAP1 ArfGAP activity; AID 624377; ASAP1-stimulated ARF1 GTP hydrolysis, GDP FP detection; inhibition, % at 16.5 µM; 360,000 compounds, 0.19% hits; in the data active = inhibition above about 25%;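 also: 0% = vehicle with enzyme and substrate and 100% = no enzyme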
Target sequence (Q9ULH1 325-724 limits assumed): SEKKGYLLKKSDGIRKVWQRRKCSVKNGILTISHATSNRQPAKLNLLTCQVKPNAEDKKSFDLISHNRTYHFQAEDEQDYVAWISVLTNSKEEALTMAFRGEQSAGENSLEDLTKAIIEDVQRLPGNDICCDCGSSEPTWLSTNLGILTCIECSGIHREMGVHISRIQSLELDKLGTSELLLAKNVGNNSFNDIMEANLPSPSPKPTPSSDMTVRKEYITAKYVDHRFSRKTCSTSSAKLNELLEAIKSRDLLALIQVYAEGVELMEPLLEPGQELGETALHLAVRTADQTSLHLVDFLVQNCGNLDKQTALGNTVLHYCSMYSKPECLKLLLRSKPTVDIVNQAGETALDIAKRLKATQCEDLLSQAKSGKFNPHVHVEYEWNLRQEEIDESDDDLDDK
ARFGAP1 inhibitor – inhibits rat ARF GTPase activating protein 1; Arfgap1-stimulated ARF1 GTP hydrolysis, GDP FP detection; inhibition, % at 16.5 µM; 360,000 compounds, 0.26% hits;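 active = inhibition above a per-plate limit, mean inhibition of low control wells plus 3 SD, cut at about 25% in these data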;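 also: 0% = DMSO wells with enzyme and 100% = wells lacking Arfgap1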
Target sequence (Q62848 1-136 limits assumed): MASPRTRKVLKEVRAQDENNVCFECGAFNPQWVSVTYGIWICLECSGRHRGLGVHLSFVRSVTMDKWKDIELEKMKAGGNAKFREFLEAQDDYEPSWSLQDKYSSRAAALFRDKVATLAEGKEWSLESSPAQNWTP
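Replicates: Single well per compound | Assay system: Truncated rat Arfgap1 GAP domain | Control set: No-Arfgap1 wells (100%) versus DMSO full-reaction wells (0%) | Times: Enzyme reaction 120 min at 25 °C after 20 min preincubation | Reagent: Human ARF1(Δ1-17)-GTP substrate | Measured by: Tracer-displacement fluorescence polarization with EDTA stop, 620/688 nm | Measure: Percent inhibition of Arfgap1-stimulated GTP hydrolysis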
rCAG binder conf – r(CAG) RNA repeat binding, confirmation | shares compounds with rCAG RNA binder | TO-PRO-1 dye displacement fluorescence | 4,300 compounds, 70% hits | inhibition, % at 3 µM | AID 652065;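 active = inhibition above a per-plate cutoff, the mean inhibition of sample wells plus 3 SD, cut at about 35% in these data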;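 also: loss of TO-PRO-1 fluorescence as compound displaces dye from 1x1 AA loop RNA; 0% = DMSO only wells and 100% = 100 µM mitoxantrone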
dCAG dye counter – DNA CAG dye complex inhibition counter-screen; AID 652068; 4,300 compounds, 94% hits; shares compounds with rCAG RNA binder; d(CAG) DNA oligo TO-PRO-1 dye displacement, fluorescence; inhibition, % at 3 µM;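 active = inhibition above its plate's cutoff, the mean test-well inhibition plus 3 SD, cut at about 4.8% in these data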;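 also: 0% = DNA dye mix with DMSO and 100% = 100 µM mitoxantrone; hits displace the dye from DNA and so lower well fluorescence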
DNA CAG DR – counter-screen for rCAG binders: inhibitors of DNA CAG TO-PRO-1 complex; DNA CAG/GTC duplex TO-PRO-1 dye displacement fluorescence; 250 compounds, 20% hits; IC50, µM; shares compounds with rCAG RNA binder; in the data active = IC50 below about 10 µM
Active calls of the source: *; i = inactive; / = not tested or not shown.

SMILES | rCAG RNA binder | NadD inh | ASAP1 GAP inh | ARFGAP1 inhibitor | rCAG binder conf | dCAG dye counter | others
Oc1ccc(-c2csc(Nc3cccc4ccccc34)n2)cc1O | 53.9* | 21.4 | 21.5 | 11.1 | 54.9* | 33.7*
COC(=O)[C@]12C[C@H](CC(=O)N3CCN(C(=O)C4CC4)CC3)C(=O)N(Cc3ccco3)C1=C[C@H](C(C)C)O[C@@H]2C1CC1 | 2.5 | / | / | / | / | /
CCc1ccc([C@@H]2CC=C(C(=O)O)[C@H](c3ccccc3)N2S(=O)(=O)c2ccc(C)cc2)cc1 | 76.2* | 10.8 | -7.4 | -0.4 | 66.9* | 27.4*
CC1(C(=O)NS(=O)(=O)c2ccccc2)CCN1C(=O)c1ccccc1CCc1ccccc1 (stereo not drawn) | 40.0* | -5.2 | -3.5 | 4.4 | 32.9 | 6.5*
Cc1ccc2c(c1)c(N=Nc1cccc(C(=O)O)c1)c(O)n2C | 37.8* | 1.7 | -10.8 | 0.3 | 56.2* | 12.3* | DNA CAG DR=i
c1ccc2c(Nc3nc(-c4ccncc4)nc4ccccc34)cccc2c1 | 2.3 | -3.0 | -8.2 | 0.8 | / | /
COc1ccc(OCC(=O)Nc2nnc(S(=O)(=O)N3CCCCCC3)s2)cc1 | 40.5* | 10.8 | -2.9 | -9.9 | 27.5 | 7.5*
CCNC(=O)C1CCCN(C(=O)Cc2ccc3ccccc3c2)CC1 (stereo not drawn) | -1.0 | 1.1 | 3.9 | -2.6 | / | /
CS(=O)(=O)C1=NSC2=NC(=O)/C(=C\c3ccc(OS(=O)(=O)c4ccccc4)cc3)C(=N)N21 | 30.4 | 6.4 | 0.2 | -5.5 | / | /
O=[N+]([O-])c1cccc(-c2ccc(/C=N/NC(=S)Nc3cccc(F)c3)o2)c1 | 39.1* | 17.9 | -1.4 | 11.3 | 25.1 | 13.2*
C[C@H](O)[C@@H]1CN2CCc3c([nH]c4c(-c5ccccc5)cccc34)[C@@H]2C[C@@H]1N(C)C(=O)NC1CCCCC1 | 4.8 | / | -2.9 | -5.5 | / | /
Cc1[nH]n(-c2ccccc2)c(=O)c1C1(C(F)(F)F)C(=O)N(c2ccccc2)C2=C1C(=O)CC(C)(C)C2 (stereo not drawn) | 35.9* | 2.1 | 17.6 | -6.9 | 22.2 | 7.3*
COc1ccccc1NS(=O)(=O)c1cc(NC(=O)c2ccc(NC(C)=O)cc2)ccc1N1CCOCC1 | 9.9 | 5.4 | 9.6 | 3.3 | / | /
Nc1nc(/C=C/c2ccc(F)cc2)nc(-c2ccccc2O)n1 | 7.7 | -2.6 | 8.2 | 3.6 | / | /
O=C(Nc1cc(S(=O)(=O)N2CCCCC2)ccc1Cl)c1ccccc1NS(=O)(=O)c1ccc(F)cc1 | 88.7* | 15.6 | -1.5 | -7.4 | 89.3* | 64.8*
O=C(O)c1cccc(N/N=C/c2cc(Br)cc(Br)c2O)c1 | 94.7* | -0.4 | 12.6 | -3.4 | 82.6* | 47.8*
O=C(COC(=O)c1ccc(F)cc1F)Nc1ccc(S(=O)(=O)N2CCOCC2)cc1 | 2.7 | 2.8 | 2.1 | 4.2 | / | /
CCn1nc(NS(=O)(=O)c2ccccc2[N+](=O)[O-])c2cc3ccc(C)cc3nc21 | / | 8.1 | / | / | / | /
Cc1cc(C)cc(N(CC(=O)Nc2ccc(C)cc2Cl)S(=O)(=O)c2c(C)[nH]c(=O)[nH]c2=O)c1 | 40.4* | 0.9 | 4.9 | 10.2 | 53.6* | 16.7*
COc1cc(C(=O)Nc2c(C(=O)O)[nH]c3ccc(Br)cc23)cc(OC)c1OC | 83.8* | 0.5 | 5.0 | 1.1 | 78.2* | 40.3*
CC(C)(C)c1ccc(-c2nnc3n2N=C(c2ccc(Cl)cc2)CS3)cc1 | 2.9 | / | / | / | / | /
O=C(O)/C(=C\c1ccc(Cl)c([N+](=O)[O-])c1)c1ccc(S(=O)(=O)N2CCCC2)s1 | 71.0* | 5.8 | -1.2 | -5.4 | 46.9* | 14.8*
CC(c1c[nH]c2ccccc12)c1c[nH]c2ccc(Br)cc12 (stereo not drawn) | 11.6 | / | / | / | / | /
CCOc1ccc(C(=O)Nc2cc(-c3nc4ccccc4[nH]3)ccc2C)cc1[N+](=O)[O-] | 25.5 | 11.5 | 18.4 | 6.2 | / | /
Cc1cccc(C(=O)Nc2nnc(S(=O)(=O)N(C)Cc3ccco3)s2)c1 | 36.5* | -9.8 | -1.4 | -1.0 | 37.4* | 13.5*
O=C(O)c1cccc2c(-c3ccccc3)c(-c3ccccc3)[nH]c12 | 77.4* | 3.6 | 16.0 | -0.7 | 66.1* | 22.9*
CC(=O)NC1CC2CCCC(C1)N2C(=O)Nc1ccc(Cl)cc1 (stereo not drawn) | -0.3 | -3.8 | -2.4 | 13.9 | / | /
C=CCN1[C@H](C#N)[C@@H](c2ccc(C#Cc3cccnc3)cc2)[C@H]1CO | 3.6 | / | / | / | / | /
CCCS(=O)(=O)c1c(S(=O)(=O)CCC)c2c(N)cccn2c1C(=O)c1ccccc1 | 42.9* | -0.6 | 3.4 | -8.4 | 24.7 | 10.3*
